{"source": "ChEMBL document CHEMBL1126742", "about": "“Syntheses of 5'-substituted analogues of carbocyclic 3-deazaadenosine as potential antivirals” (J Med Chem, 1993)", "key": {"[1]": {"test_system": "Vaccinia virus", "assay": "Minimum inhibitory concentration against vaccinia virus", "format": "functional", "details": "Orthopoxvirus vaccinia"}, "[2]": {"test_system": "Vesicular stomatitis virus", "assay": "Minimum inhibitory concentration against vesicular stomatitis virus", "format": "functional"}, "[3]": {"test_system": "LLC-MK2", "assay": "Minimum toxic concentration against yellow fever virus (MK2 cell line)", "format": "functional, Cercopithecidae", "procedure,_shortened": "(§1)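 Host-cell toxicity was measured alongside the antiviral test. MTC is the lowest concentration of test compound giving a 50% reduction in percent survival of viable host cells.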"}, "[4]": {"test_system": "Vero", "assay": "Inhibitory concentration (reduction in cytopathic effect) against vaccinia virus (vero cell line)", "format": "functional, cell-based", "details": "Chlorocebus sabaeus", "procedure,_shortened": "(§2)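 Antiviral activity was scored as inhibition of virus cytopathic effect (CPE) in the named host cells. IC50 is the drug concentration giving a 50% reduction in virus CPE.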"}, "[5]": {"test_system": "L929", "assay": "Virus rating against vesicular stomatitis virus (L-929 cell line)", "format": "functional, Mus musculus", "procedure,_shortened": "(§3)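 The virus rating is computed from CPE-inhibition data by the Huffman and Sidwell method. VR > 1 means definite to moderate activity; VR < 0.5 means no significant activity.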"}, "[6]": {"test_system": "L929", "assay": "Inhibitory concentration (reduction in cytopathic effect) against vesicular stomatitis virus (L-929 cell line)", "format": "functional, cell-based", "details": "Mus musculus", "procedure,_shortened": "as §2"}, "[7]": {"test_system": "LLC-MK2", "assay": "Virus rating against yellow fever virus (MK2 cell line); Evaluated by plaque reduction assay", "format": "functional, cell-based", "details": "Cercopithecidae"}, "[8]": {"test_system": "Vero", "assay": "Minimum toxic concentration against vaccinia virus (vero cell line)", "format": "functional, Chlorocebus sabaeus", "procedure,_shortened": "as §1"}, "[9]": {"test_system": "L929", "assay": "Minimum toxic concentration against vesicular stomatitis virus (L-929 cell line)", "format": "functional, Mus musculus", "procedure,_shortened": "as §1"}, "[10]": {"test_system": "Vero", "assay": "Virus rating against vaccinia virus (vero cell line)", "format": "functional, Chlorocebus sabaeus", "procedure,_shortened": "as §3"}, "[11]": {"test_system": "LLC-MK2", "assay": "Inhibitory concentration (reduction in cytopathic effect) against yellow fever virus (MK2 cell line)", "format": "functional, cell-based, Cercopithecidae", "details": "Macaca mulatta", "procedure,_shortened": "as §2"}, "[12]": {"test_system": "Vero", "assay": "Virus rating against vaccinia virus ( vero cell line)", "format": "functional, Chlorocebus sabaeus", "procedure,_shortened": "as §3"}, "[13]": {"test_system": "L929", "assay": "Inhibitory concentration (reduction in cytopathic effect) against vaccinia virus (L-929 cell line)", "format": "functional, cell-based", "details": "Mus musculus", "procedure,_shortened": "as §2"}, "[14]": {"test_system": "L929", "assay": "Minimum toxic concentration against vaccinia virus (L-929 cell line)", "format": "functional, Mus musculus", "procedure,_shortened": "as §1"}, "[15]": {"test_system": "L929", "assay": "Virus rating against vaccinia virus (L-929 cell line)", "format": "functional, Mus musculus", "procedure,_shortened": "as §3"}}, "data": [{"smiles": "Nc1nccc2c1ncn2[C@@H]1C[C@H](CO)[C@H](O)C1O", "note": "(stereo partly drawn)", "values": [{"measurement": "MIC", "setting": "[1]", "value": 20, "unit": "µg/mL"}, {"measurement": "MIC", "setting": "[2]", "value": 20, "unit": "µg/mL"}]}, {"smiles": "C[C@H]1C[C@@H](n2cnc3c(N)nccc32)C(O)[C@H]1O", "note": "(stereo partly drawn)", "values": [{"measurement": "MTC50", "setting": "[3]", "value": 104, "unit": "µg/mL"}, {"measurement": "IC50", "setting": "[4]", "value": 3.1, "unit": "µg/mL"}, {"measurement": "VR", "setting": "[5]", "value": 1}, {"measurement": "IC50", "setting": "[6]", "value": 100, "unit": "µg/mL"}, {"measurement": "VR", "setting": "[7]", "value": "Evaluated by plaque reduction assay"}, {"measurement": "MTC50", "setting": "[8]", "value": 100, "unit": "µg/mL"}, {"measurement": "MTC50", "setting": "[9]", "value": 100, "unit": "µg/mL"}, {"measurement": "VR", "setting": "[10]", "value": 1.4}, {"measurement": "IC50", "setting": "[11]", "value": 23, "unit": "µg/mL"}]}, {"smiles": "Nc1nccc2c1ncn2[C@@H]1C[C@H](CBr)[C@H](O)C1O", "note": "(stereo partly drawn)", "values": [{"measurement": "IC50", "setting": "[4]", "value": 87, "unit": "µg/mL"}, {"measurement": "VR", "setting": "[5]", "value": 0.3}, {"measurement": "IC50", "setting": "[6]", "value": 147, "unit": "µg/mL"}, {"measurement": "MTC50", "setting": "[8]", "value": 320, "unit": "µg/mL"}, {"measurement": "MTC50", "setting": "[9]", "value": 320, "unit": "µg/mL"}, {"measurement": "VR", "setting": "[10]", "value": 0.6}]}, {"smiles": "NC(=O)[C@H]1C[C@@H](n2cnc3c(N)nccc32)C(O)[C@H]1O", "note": "(stereo partly drawn)", "values": [{"measurement": "IC50", "setting": "[4]", "value": 32, "unit": "µg/mL"}, {"measurement": "MTC50", "setting": "[8]", "value": 320, "unit": "µg/mL"}, {"measurement": "VR", "setting": "[12]", "value": 0.7}]}, {"smiles": "Nc1nccc2c1ncn2[C@@H]1C[C@H](CCl)[C@H](O)C1O", "note": "(stereo partly drawn)", "values": [{"measurement": "VR", "setting": "[5]", "value": 0.4}, {"measurement": "IC50", "setting": "[6]", "value": 88, "unit": "µg/mL"}, {"measurement": "MTC50", "setting": "[9]", "value": 283, "unit": "µg/mL"}, {"measurement": "IC50", "setting": "[13]", "value": 32, "unit": "µg/mL"}, {"measurement": "MTC50", "setting": "[14]", "value": 90, "unit": "µg/mL"}, {"measurement": "VR", "setting": "[15]", "value": 0.6}]}, {"smiles": "NC[C@H]1C[C@@H](n2cnc3c(N)nccc32)C(O)[C@H]1O", "note": "(stereo partly drawn)", "values": [{"measurement": "IC50", "setting": "[4]", "value": 18, "unit": "µg/mL"}, {"measurement": "MTC50", "setting": "[8]", "value": 320, "unit": "µg/mL"}, {"measurement": "VR", "setting": "[10]", "value": 1}]}, {"smiles": "OC[C@H]1C[C@@H](n2cnc3cnccc32)C(O)[C@H]1O", "note": "(stereo partly drawn)", "values": [{"measurement": "MTC50", "setting": "[3]", "value": 100, "unit": "µg/mL"}, {"measurement": "VR", "setting": "[5]", "value": 0.7}, {"measurement": "IC50", "setting": "[6]", "value": 49, "unit": "µg/mL"}, {"measurement": "VR", "setting": "[7]", "value": "Evaluated by plaque reduction assay"}, {"measurement": "MTC50", "setting": "[9]", "value": 79, "unit": "µg/mL"}, {"measurement": "IC50", "setting": "[13]", "value": 7, "unit": "µg/mL"}, {"measurement": "IC50", "setting": "[11]", "value": 70, "unit": "µg/mL"}, {"measurement": "MTC50", "setting": "[14]", "value": 249, "unit": "µg/mL"}, {"measurement": "VR", "setting": "[15]", "value": 1}]}]}
